# A1 apoptosis 2: A1 inhibitors via caspase activation, primary screen, cell-based, luminescence, HTS, two replicates; MEF A1-2A-BIM cells, caspase-Glo luminescence, 3 h; percent of clofoctol response, DMSO zero; caspase activation, % (concentration not given with the values); 24,000 tested, under 10 active; AID 2465, 2010; in the data active = caspase activation above about 5.9%; inconclusive = no clear call, values can overlap the other calls; inactive = below about 2.2%
#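 System: mouse embryonic fibroblasts co-expressing A1 and BIM (A1-2A-BIM), primed for A1 dependence; amount: 2500 cells/well; doses: 50 nL pinned compound; schedule: cells settled overnight, compound exposure 3 h at 37 °C, 5% CO2; detection: Caspase-Glo 3/7 luminescence, 1 h at room temperature; read-out: Caspase-3/7 activation, seen as rise in luminescence signal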
# T cruzi intra: inhibitors of intracellular Trypanosoma cruzi, primary screen, cell-based, plate reader, single point, set 2. intracellular Trypanosoma cruzi in host cells. activity score (inhibition), % at 5.01 µM. actives 4.9% (n = 22,000); in the data active = activity score above about 55%; inconclusive = no clear call, values can overlap the other calls;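 also: parasites and compound incubated about four days before reading; 0% = median of neutral control wells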
# INS-1E ATP HTS: protection of INS-1E cells from cytokine death, primary screen, ATP luminescence, single point; INS-1E cytokine-induced death, 48 h; normalised: neutral wells 0, positive control 100; protection from cytokine-induced ATP loss, % at 10 µM; actives 0.1% (n = 20,000);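 active = mean replicate protection from cytokine-induced ATP loss at least 50% and at least 75% of replicates each reaching 50%; inconclusive = meets only one of the two criteria, mean or replicate share; inactive = fails both the mean and replicate share criteria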
#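 assay system = INS-1E rat insulinoma cells | amount = 8000 cells per well | medium = phenol-red-free RPMI with 5% fetal bovine serum | doses = one compound concentration, pin transfer | timing = 48 h cytokine plus compound treatment, 10 min reagent incubation | also added = IL-1β, TNF-α and IFN-γ cytokine mix | signal = CellTiter-Glo luminescence measuring cellular ATP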
# * = called active by the depositor; ? = inconclusive; nt = no result given. The sample as a whole holds a higher share of hits than the screen did.
SMILES,A1 apoptosis 2,T cruzi intra,INS-1E ATP HTS
COc1ccc(S(=O)(=O)N(C)C[C@H]2OCCCC[C@H](C)Oc3ccc(NC(=O)Nc4ccc(C(F)(F)F)cc4)cc3C(=O)N([C@H](C)CO)C[C@H]2C)cc1,0,nt,nt
C[C@H](CO)N1C[C@H](C)[C@H](CN(C)CC2CC2)Oc2ccc(NC(=O)Nc3cccc4ccccc34)cc2CC1=O,1,nt,nt
C[C@@H]1CN([C@H](C)CO)C(=O)c2cccc(NC(=O)NC3CCCCC3)c2O[C@@H]1CN(C)Cc1ccc(C(=O)Nc2ccccc2N)cc1,1,67*,17
[N-]=[N+]=NCc1ccccc1C[C@@]1(C(=O)NCC(O)CO)N=C(c2ccc(OCCCO)cc2)O[C@@H]1c1ccccc1 (stereo partly specified),5.9*,nt,nt
C[C@@H]1CCCCO[C@@H](CN(C)S(C)(=O)=O)[C@@H](C)CN([C@H](C)CO)C(=O)c2cc(NC(=O)Cc3ccccc3)ccc2O1,nt,-27,7
COc1ccc(C#Cc2cnc3c(c2)C(=O)N([C@H](C)CO)C[C@H](C)[C@H](CN(C)C)O3)cc1OC,0,83*,nt
Cc1ccc(S(=O)(=O)N(C)C[C@@H]2Oc3c(NC(=O)Nc4cccc5ccccc45)cccc3C(=O)N([C@@H](C)CO)C[C@H]2C)cc1,0,0,62*
C[C@@H]1CN([C@@H](C)CO)C(=O)Cc2cc(NC(=O)Nc3cccc4ccccc34)ccc2O[C@@H]1CN(C)Cc1ccc(-c2ccccc2)cc1,nt,50,1
C[C@H]1CN([C@@H](C)CO)C(=O)Cc2cc(NC(=O)Nc3cccc4ccccc34)ccc2O[C@@H]1CN(C)Cc1ccc(-c2ccccc2)cc1,0,58*,-7
C[C@H](CO)N1C[C@H](C)[C@H](CN(C)Cc2ccc(C(=O)Nc3ccccc3N)cc2)Oc2ccc(NC(=O)Cc3cn(C)c4ccccc34)cc2CC1=O,nt,34,40
C[C@H](CO)N1C[C@H](C)[C@H](CN(C)C(=O)Nc2ccccc2)Oc2ccc(NC(=O)Cn3cnnn3)cc2C1=O,0,-14,10
[N-]=[N+]=Nc1ccccc1C[C@]1(C(=O)NCCN2CCOCC2)N=C(c2ccc(OCCCO)cc2)O[C@H]1c1ccccc1,0,nt,nt
Cc1ccc(S(=O)(=O)Nc2ccc3c(c2)C(=O)N([C@H](C)CO)C[C@H](C)[C@H](CN(C)C(=O)Nc2ccc(C(F)(F)F)cc2)O3)cc1,1,-2,nt
C[C@@H]1CN([C@H](C)CO)C(=O)c2cccc(NC(=O)NC3CCCCC3)c2O[C@@H]1CN(C)Cc1ccc(C(F)(F)F)cc1,nt,23,-27
CC(C)NC(=O)Nc1ccc2c(c1)C(=O)N([C@H](C)CO)C[C@H](C)[C@H](CN(C)C(=O)C1CCCCC1)OCCCC[C@H](C)O2,-1,nt,nt
C[C@@H]1CN([C@H](C)CO)C(=O)c2cccc(NC(=O)Nc3cccc4ccccc34)c2O[C@@H]1CN(C)Cc1ccc(C(=O)Nc2ccccc2N)cc1,0,nt,nt
C[C@@H]1CN([C@@H](C)CO)C(=O)Cc2cc(NS(=O)(=O)c3cccs3)ccc2O[C@H]1CN(C)S(=O)(=O)c1ccc(Cl)cc1,0,nt,nt
COc1ccc(NC(=O)N(C)C[C@H]2Oc3ccc(NS(=O)(=O)c4ccccc4)cc3C(=O)N([C@@H](C)CO)C[C@H]2C)cc1,0,0,nt
C[C@@H]1CN([C@H](C)CO)C(=O)c2cc(NC(=O)Nc3ccccc3)ccc2O[C@@H](C)CCCCO[C@H]1CN(C)C(=O)Cc1ccccc1,2,nt,nt
C[C@H]1CN([C@@H](C)CO)C(=O)c2cccc(NC(=O)c3nc4ccccc4s3)c2O[C@@H]1CN(C)S(=O)(=O)c1ccc(F)cc1,0,67*,-20
C[C@@H]1CN([C@@H](C)CO)C(=O)c2cccc(NC(=O)c3ccncc3)c2O[C@@H]1CN(C)CC1CCCCC1,nt,-3,-4
C[C@H](CO)N1C[C@H](C)[C@H](CN(C)C(=O)Nc2ccc(F)cc2)Oc2c(NC(=O)Nc3cccc4ccccc34)cccc2C1=O,1,71*,-102
C[C@@H]1CN([C@H](C)CO)C(=O)Cc2cc(NS(=O)(=O)c3ccccc3)ccc2O[C@H]1CN(C)Cc1ccc(Cl)c(Cl)c1,-1,73*,-10
C[C@@H]1CN([C@H](C)CO)C(=O)c2cccc(NC(=O)Nc3ccc(C(F)(F)F)cc3)c2O[C@H]1CN(C)C(=O)Nc1ccc(C(F)(F)F)cc1,0,75*,-71
C[C@@H]1CN([C@H](C)CO)C(=O)c2cc(NC(=O)Nc3cccc4ccccc34)ccc2O[C@H]1CN(C)Cc1ccc(Oc2ccccc2)cc1,1,53,nt
SMILES,A1 apoptosis 2,T cruzi intra,INS-1E ATP HTS
C[C@H](CO)N1C[C@H](C)[C@@H](CN(C)Cc2ccc(C(F)(F)F)cc2)Oc2ccc(NC(=O)Nc3ccc(F)cc3)cc2C1=O,0,12,-62
COc1ccc(CN(C)C[C@@H]2Oc3ccc(NC(=O)Nc4cccc5ccccc45)cc3CC(=O)N([C@@H](C)CO)C[C@@H]2C)cc1,2,28,0
C[C@@H]1CN([C@@H](C)CO)C(=O)c2cccc(NC(=O)CCCCCC(=O)Nc3ccccc3N)c2O[C@H]1CN(C)Cc1ccc2c(c1)OCO2,0,59*,25
Cc1noc(C)c1S(=O)(=O)N(C)C[C@@H]1Oc2ccc(NC(=O)CCCN(C)C)cc2CC(=O)N([C@@H](C)CO)C[C@H]1C,0,nt,nt
C[C@@H]1CN([C@H](C)CO)C(=O)c2cccc(NC(=O)c3ccncc3)c2O[C@@H]1CN(C)C(=O)Nc1ccc(F)cc1,-2,-30,11
C[C@H]1CN([C@@H](C)CO)C(=O)Cc2cc(NC(=O)Nc3cccc4ccccc34)ccc2O[C@@H]1CN(C)CC1CCCCC1,-1,76*,-24
C[C@@H]1CN([C@H](C)CO)C(=O)Cc2cc(NC(=O)Nc3ccc(F)cc3)ccc2O[C@@H]1CN(C)CC1CCCCC1,2,67*,2
C[C@H]1CN([C@@H](C)CO)C(=O)c2cc(NS(=O)(=O)c3ccc(Cl)cc3)ccc2O[C@@H]1CN(C)Cc1ccc(C(F)(F)F)cc1,-1,58*,-23
C[C@@H]1CN([C@@H](C)CO)C(=O)c2cccc(NC(=O)c3cnccn3)c2O[C@H]1CN(C)Cc1ccc(C(F)(F)F)cc1,-2,15,-1
C[C@H]1CN([C@@H](C)CO)C(=O)c2cc(NC(=O)Nc3cccc4ccccc34)ccc2O[C@@H]1CN(C)Cc1ccc(C(=O)O)cc1,-1,-8,3
C[C@H]1CCCCO[C@H](CN(C)Cc2ccc3c(c2)OCO3)[C@@H](C)CN([C@@H](C)CO)C(=O)c2cc(NC(=O)Nc3ccc4c(c3)OCO4)ccc2O1,1,nt,nt
C[C@@H]1CN([C@@H](C)CO)C(=O)Cc2cc(NC(=O)Nc3ccc(F)cc3)ccc2O[C@H]1CN(C)Cc1ccc(C(=O)Nc2ccccc2N)cc1,-1,nt,nt
Cc1noc(C)c1S(=O)(=O)N(C)C[C@H]1OCCCC[C@@H](C)Oc2ccc(NC(=O)Nc3ccc(C(F)(F)F)cc3)cc2C(=O)N([C@H](C)CO)C[C@@H]1C,2,70*,-23
